# Rows were chosen to be rich in hits. Some 1.2% of all compounds tested hit in one or more screens of this group.
# procasp7 counter = procaspase-7 activators, primary screen, counter-screen for procaspase-3 activator project, biochemical, absorbance, HTS, human. Caspase-7 (Homo sapiens), P55210. recombinant procaspase-7, Ac-DEVD-pNA absorbance 405 nm; D23A/D198A/D206A triple mutant, cannot self-cleave; scale: DMSO 0, 5 µM enzyme 100. activation, % at 8.5 µM. 330,000 tested, 0.093% active. AID 463210, 2010;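 active means percent activation above the screen-wide mean plus 3 SD, cut at about 25% in these data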
#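 buffer or medium = Zinc-free HEPES/NaCl buffer, pH 7.4 | material = Procaspase-7 triple mutant (PC-7 D3A) | input = 2 µM procaspase-7 mutant as dispensed | signal = Epi-absorbance of released pNA at 405 nm, two timepoints | timing = 1 h preincubation, 2 h reaction | replicates = singlicate compound testing | evaluation = % activation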
# MsrA act = bovine MsrA enzyme activators, primary screen, biochemical, absorbance, HTS. purified bovine MsrA, absorbance read-out. activation, % at 10.6 µM. 360,000 tested, 0.3% active; in the data active means activation above about 7.5%;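 further: 0% = vehicle and 100% = reference activator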
# MsrA inh = bovine MsrA enzyme inhibitors, primary screen, biochemical, absorbance, HTS. AID 651718, 2012. purified bovine MsrA, absorbance read-out. Methionine sulfoxide reductase A (Bos taurus). 360,000 tested, 0.75% active. inhibition, % at 15.5 µM; in the data active means inhibition above about 4.5%;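 further: 0% = vehicle wells with enzyme and 100% = reference inhibitor wells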
# proCasp3 act = activators of human procaspase-3 D3A mutant, primary screen, biochemical, absorbance, PC-3 D3A mutant, single concentration; recombinant procaspase-3 D3A, Ac-DEVD-pNA absorbance 405 nm; activation, % at 8.5 µM; 330,000 tested, 0.11% active;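 active means activation above the mean of all tested compounds plus 3 SD, cut at about 21% in these data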;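 further: 0% = DMSO alone and 100% = DMSO wells spiked with extra 5 µM PC-3 D3A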
# Target sequence (P42574 whole entry D9A/D28A/D175A): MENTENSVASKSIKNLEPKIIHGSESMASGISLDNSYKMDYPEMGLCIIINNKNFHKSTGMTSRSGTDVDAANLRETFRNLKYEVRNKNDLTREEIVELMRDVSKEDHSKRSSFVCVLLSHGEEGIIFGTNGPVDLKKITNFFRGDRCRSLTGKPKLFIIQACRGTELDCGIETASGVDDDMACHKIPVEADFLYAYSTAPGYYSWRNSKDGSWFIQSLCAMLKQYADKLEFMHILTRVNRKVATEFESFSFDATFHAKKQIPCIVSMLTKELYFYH
#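 Test system: Procaspase-3 D3A mutant; medium: Zinc-free HEPES/NaCl buffer with 0.01% Triton X-100 at pH 7.4; reagent: DEVD-pNA substrate; doses: one concentration, 8.5 µM nominal, 0.8% DMSO; times: 1 h preincubation plus 2 h reaction at 25 °C; signal: Epi-absorbance at 405 nm of released p-nitroaniline, 0 and 120 min; replicates: singlicate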
# * hit, by the source's call; / = no result given.
SMILES,procasp7 counter,MsrA act,MsrA inh,proCasp3 act
CCS(=O)(=O)N1CCN(c2ccc([N+](=O)[O-])c(NC(C)c3ccccc3)c2)CC1 (stereo not given),0,-4,7.3*,5
CCN(CC)c1ccc(C=Nc2cc(C)ccc2C)c(O)c1,1,-14,3,-6
COc1cc(/C=N/NC(=O)c2ccncc2)cc(OC)c1OC,-10,-3,2,5
COC(=O)[C@]12C[C@H](CC(=O)N3CCCC3)C(=O)N(Cc3ccccc3)C1=C[C@H](C1CCCC1)O[C@@H]2C,/,/,0,/
C/C(=N/Nc1ncc(Br)cn1)c1ccc(Br)cc1,-6,-4,1,-5
O=C(O)c1cc(O)ccc1N=Nc1ccccc1,-2,-2,4.6*,-1
COc1cc(/C=C(\C#N)C(=O)c2ccc(O)c(O)c2)cc(I)c1O,-4,-8,4.6*,-9
O=C(N/N=C/c1ccc(N2CCOCC2)cc1)c1cccs1,4,-7,4.6*,5
COc1ccc(/C=N/N=C(\N)c2nonc2N)cc1OC,15,-3,4.6*,9
COc1ccc2c(c1)c(C(=O)N/N=C/c1ccc(Br)cc1)c(C)n2C,2,-9,0,-3
CC(C)C[C@H](NC(=O)c1cccs1)C(=O)N1CCC[C@H]1C(=O)NCc1ccccc1,/,/,2,/
CC(=O)C1=C(O)C=C(c2ccco2)CC1c1ccco1 (stereo not given),-34,-13,4.8*,-21
CC(=O)N1CCc2c(sc(NC(=O)c3cccc(N4C(=O)CCC4=O)c3)c2C(N)=O)C1,-6,-3,4.8*,9
COC(=O)c1ccc2nc(-c3ccco3)c(Cc3ccsc3)n2c1,/,/,0,/
Nc1nnnn1/N=C/c1ccc(O)cc1,6,-3,3,-3
Cc1cc(/C=C2/NC(=O)N(Cc3ccccc3F)C2=O)c(C)n1C,-3,-4,1,6
CN(C)c1nc(NCc2ccccc2)nc(SCC(=O)Nc2ccccc2)n1,1,18*,1,0
N#C/C(=C(/O)c1ccccc1F)c1nc2cc(C(F)(F)F)ccc2s1,5,-7,4.7*,0
COC(=O)C1=C(C)N(C)C(=NCc2ccc(OC)cc2)NC1c1cccc(Cl)c1 (stereo not given),/,/,-1,/
Cc1csc(NC(=O)/C=C/c2ccc3c(c2)OCO3)n1,7,-9,4.6*,-5
COc1ccc(/C=N/N=C/c2ccc(OC)c(O)c2)cc1O,-5,-5,7.1*,2
O=C(O)CCC(=O)Nc1ccc(-c2nc3ccc(C(=O)c4ccccc4)cc3[nH]2)cc1,-2,-4,4.6*,2
COC(=O)C1=C(C)N(Cc2ccc(C(F)(F)F)cc2)C(=NCc2ccc3c(c2)OCO3)NC1c1ccccc1C(F)(F)F (stereo not given),/,/,-1,/
CC(=O)Nc1cc2c(cc1[N+](=O)[O-])OCCO2,2,0,4.6*,9
O=C(NCc1ccccc1)[C@@H]1CCCN1C(=O)[C@H]1CCCN1C(=O)c1ccc(F)c(F)c1,/,/,0,/
SMILES,procasp7 counter,MsrA act,MsrA inh,proCasp3 act
CCOC(=O)C1=CCN(S(=O)(=O)c2ccc(Cl)cc2)C1c1cccc(F)c1 (stereo not given),/,/,0,/
Fc1cccc(Nc2nc3ccccc3n3nnnc23)c1,6,-7,3,8
O=C1CCCC(O)=C1C=Nc1ccc(O)cc1,-15,-4,4.6*,-12
CCC(=O)Nn1c(C2CCC2)nc2ccccc2c1=O,4,-1,0,-1
Cc1ccc2cc3cc(C(=O)NCCCN4CCCC4=O)oc3nc2c1,2,-5,4.6*,4
CC(C)(C)c1ccc(C(=O)Nc2c3c(nn2C(C)(C)C)CS(=O)(=O)C3)cc1,-5,-5,0,1
COC(=O)[C@]12C[C@H](CC(=O)NCC34CC5CC(CC(C5)C3)C4)C(=O)N(Cc3ccc4c(c3)OCO4)C1=C[C@H](C(C)(C)C)O[C@@H]2C,/,/,1,/
O=C(CN1C(=O)N/C(=C\c2ccccc2OCc2ccc(C(=O)O)cc2)C1=O)Nc1ccc(F)cc1,-8,-8,4.7*,0

# High-throughput results as filed in PubChem.
